The target of data set [1] is T1, PCP hydroxylase (Sphingobium chlorophenolicum, UniProt P42535).
T1 sequence (P42535 1-538): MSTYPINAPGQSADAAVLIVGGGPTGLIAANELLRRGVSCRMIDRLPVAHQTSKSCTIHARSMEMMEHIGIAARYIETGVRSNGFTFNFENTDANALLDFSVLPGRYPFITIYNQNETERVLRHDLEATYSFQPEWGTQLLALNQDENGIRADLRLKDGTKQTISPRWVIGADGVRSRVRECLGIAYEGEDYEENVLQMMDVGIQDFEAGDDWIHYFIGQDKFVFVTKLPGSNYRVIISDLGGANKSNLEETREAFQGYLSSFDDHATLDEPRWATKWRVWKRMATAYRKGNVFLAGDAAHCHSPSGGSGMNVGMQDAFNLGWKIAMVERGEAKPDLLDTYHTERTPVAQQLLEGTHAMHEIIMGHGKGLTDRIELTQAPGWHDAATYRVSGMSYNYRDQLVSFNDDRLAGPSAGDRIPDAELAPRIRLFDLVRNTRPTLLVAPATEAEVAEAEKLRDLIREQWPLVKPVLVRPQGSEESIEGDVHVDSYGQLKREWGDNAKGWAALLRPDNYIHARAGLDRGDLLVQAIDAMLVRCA
The experiment in a line: Hydrogen peroxide assay. It is filed as biochemical. The conditions noted are these: 100 μM substrate, 160 μM NADPH. The gist of the method: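 Reaction samples or H2O2 standards were added to freshly prepared reagent (250 μM Fe(II) ammonium sulfate, 25 mM H2SO4, 100 μM xylenol orange, 100 mM sorbitol) and incubated 30–45 min at room temperature. A560 was read against a prior standard curve. Reactions contained substrate or effector (100 μM) and NADPH (160 μM), run in triplicate; average rates came from at least three separate experiments.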

Data set [2] addresses T1, PCP hydroxylase. It counts as biochemical. The conditions noted are these: 100 μM substrate, 160 μM NADPH.
The conditions of data set [3]: phenolic proton, in solution; cited from earlier work.
The target in data set [4] is T1, PCP hydroxylase. The experiment in a line: Spectroscopic assays of enzyme activity, steady-state kinetic parameters. It is filed as biochemical. The conditions noted are these: 160 μM NADPH; for kcat for hydroxylation reaction: in the presence of 6 mM β-ME, ambient O2 (apparent).
In data set [5] the target is T1, PCP hydroxylase. The experiment in a line: HPLC analysis of the products formed by PCP hydroxylase. It is filed as biochemical. The conditions noted are these: for PCP, reaction components after 1 min incubation at room temperature / TCHQ, reaction components after 1 min incubation at room temperature / THTH, reaction components after 1 min incubation at room temperature / TCP, reaction components after 1 min incubation at room temperature: reactant 100 μM, PCP hydroxylase 10 μM, NADPH 300 μM. The gist of the method:
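His6-tagged enzyme expressed in E. coli M15(pReP4). Substrate (100 μM) in 50 mM potassium phosphate pH 7.5 with 25 μM ascorbate, plus 6 mM β-ME where included to trap TCBQ as THTH. Enzyme (10 μM) and NADPH (300 μM) added as indicated, 1 min at room temperature. Quenched into ethyl acetate with p-nitrophenol internal standard, dried, redissolved in TFA/acetonitrile; HPLC detection at 295, 310 and 350 nm.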

Data set [6] relates to PCP hydroxylase. Particulars: cited from earlier work.
Data set [7] deals with T1, PCP hydroxylase. As to the kind of experiment: Determination of dissociation constants by absorbance spectroscopy. It is filed as binding. Particulars: titration at constant enzyme concentration.
The data set “SEC” deals with the molecule itself. The experiment in a line: SEC.
[8] abbreviates: in the presence of 5 mM ascorbate.

Where “and” joins values, the source holds several entries; their conditions need not be identical. Equal entries are not always repeated. Where two headings read alike, the source gives them in different places. Marks after values point to notes of the source that are not given here.

For `Oc1c(Cl)cc(Cl)cc1Cl` [2,4,6-triCP, 2,4,6-trichlorophenol], the H2O2 appearance on PCP hydroxylase [1] turned out to be 0.0012 ± 0.0002 s⁻¹. Further, at PCP hydroxylase [2] (setting [8]), the NADPH /product is listed as 1.5^b, the NADPH disappearance was 0.0048 ± 0.003^b s^−1 and the Product appearance is recorded as 0.0033 ± 0.0002^b s^−1.

Turning to `Oc1c(Cl)cccc1Cl` [2,6-DCP, 2,6-dichlorophenol], the H2O2 appearance on PCP hydroxylase [1] turned out to be 0.0011 ± 0.0002 s⁻¹. Moreover, at PCP hydroxylase [2], the NADPH /product is recorded as 0.9, the NADPH disappearance came to 0.051 ± 0.004 s⁻¹, the Product appearance was determined as 0.060 ± 0.002 s⁻¹ and the “extent of uncoupling (in words)” value is “no uncoupling”.

`Oc1cc(Cl)c(Cl)c(Cl)c1` [3,4,5-triCP, 3,4,5-trichlorophenol]: on PCP hydroxylase [2], the NADPH disappearance was found to be 0.012 ± 0.001 s⁻¹, the Product appearance entry is on record as “none” and the “extent of uncoupling (in words)” value is “complete uncoupling”.

Regarding `Oc1ccc(Cl)c(Cl)c1` [3,4-DCP], at PCP hydroxylase [2], the NADPH disappearance was 0.0045 ± 0.0010 s⁻¹, the Product appearance result is “none” and the “extent of uncoupling (in words)” value is listed as “complete uncoupling”.

At PCP hydroxylase [1], `Oc1cc(Cl)cc(Cl)c1` [3,5-DCP, 3,5-dichlorophenol] had an H2O2 appearance of 0.0029 ± 0.0006 s⁻¹. For the same molecule, at PCP hydroxylase [2], the NADPH disappearance was determined as 0.0079 ± 0.0016 s⁻¹, the Product appearance entry is recorded as “none” and the “extent of uncoupling (in words)” value is “complete uncoupling”.

As for `Oc1c(Cl)c(Cl)c(Cl)c(Cl)c1Cl` [PCP, pentachlorophenol], on PCP hydroxylase [1], the H2O2 appearance worked out at 0.0070 ± 0.0009 s⁻¹. Besides, in data set [3], the pKa was 4.5. In addition, at PCP hydroxylase [2] (setting [8]), the NADPH /product is recorded as 1.3^b, the NADPH disappearance is on record as 0.025 ± 0.001^b s^−1 and the Product appearance is 0.020 ± 0.003^b s^−1. The “kcat for hydroxylation reaction” value on PCP hydroxylase [4] was 0.024 s^−1 and 0.024 ± 0.002^a,b s^−1. For the same molecule, at PCP hydroxylase [5] (no β-ME, 25 μM ascorbate), the “PCP, reaction components after 1 min incubation at room temperature” value was 75 ± 1 and the “TCHQ, reaction components after 1 min incubation at room temperature” value (“TCHQ, reaction components” below) is 18 ± 1. Moreover, on PCP hydroxylase [5] (β-ME 6, 25 μM ascorbate), the “PCP, reaction components after 1 min incubation at room temperature” value was 70 ± 2 and the “THTH, reaction components after 1 min incubation at room temperature” value (shortened to “THTH, reaction components”) came to 28 ± 2. In the data set with PCP hydroxylase [6], the “NADPH consumed for each PCP consumed” value is recorded as 2 equivalents and the “O2 consumed for each PCP consumed” value is 1.4 equivalents.

Turning to `Oc1c(Cl)c(Cl)c(O)c(Cl)c1Cl` [TCHQ, tetrachlorohydroquinone], the H2O2 appearance at PCP hydroxylase [1] stood at 0.035 ± 0.005 s⁻¹. At PCP hydroxylase [7], the “Dissociation constants (in words)” value is “low micromolar range”. Moreover, at PCP hydroxylase [2] (in the presence of 6 mM β-ME), the NADPH /product is given as 6.3^c, the NADPH disappearance is recorded as 0.030 ± 0.003^c s^−1 and the Product appearance is 0.0048 ± 0.0004^c s^−1. Moreover, the “concentration above which substrate inhibition is seen” value at PCP hydroxylase [4] (6 mM β-ME) is greater than 40 µM. Moreover, at PCP hydroxylase [4], the “kcat for hydroxylation reaction” value is > 0.015^a,b s^−1. In addition, on PCP hydroxylase [5] (incubation with the enzyme in the presence of NADPH and β-ME for one minute), the “conversion to THTH” value was determined as 23%. Moreover, on PCP hydroxylase [5] (β-ME 6, 25 μM ascorbate), the “TCHQ, reaction components” value came out at 77 ± 2 and the “THTH, reaction components” value stood at 23 ± 2.

The molecule `Oc1c(Cl)c(Cl)cc(Cl)c1Cl` [TCP, 2,3,5,6-tetrachlorophenol] registered an H2O2 appearance on PCP hydroxylase [1] of 0.0132 ± 0.008 s⁻¹. The “Dissociation constants (in words)” value on PCP hydroxylase [7] is “low micromolar range”. On PCP hydroxylase [2], the NADPH /product stood at 1.5, the NADPH disappearance was 0.111 ± 0.018 s⁻¹ and the Product appearance worked out at 0.076 ± 0.008 s⁻¹. Further, the “Hill coefficient nH” value at PCP hydroxylase [4] amounted to 2. Also, on PCP hydroxylase [5] (no β-ME, 25 μM ascorbate), the “TCHQ, reaction components” value is given as 78 ± 11 and the “TCP, reaction components after 1 min incubation at room temperature” value was 10 ± 1. For the same molecule, at PCP hydroxylase [5] (β-ME 6, 25 μM ascorbate), the “TCHQ, reaction components” value worked out at 75 ± 8; the “TCP, reaction components after 1 min incubation at room temperature” value turned out to be 10 ± 1; the “THTH, reaction components” value amounted to 9 ± 1.

B1: His6-tagged PCP hydroxylase (pentachlorophenol hydroxylase, PcpB) (enzyme, Sphingobium chlorophenolicum, UniProt P42535 1-538, looked up)
chain: MSTYPINAPGQSADAAVLIVGGGPTGLIAANELLRRGVSCRMIDRLPVAHQTSKSCTIHARSMEMMEHIGIAARYIETGVRSNGFTFNFENTDANALLDFSVLPGRYPFITIYNQNETERVLRHDLEATYSFQPEWGTQLLALNQDENGIRADLRLKDGTKQTISPRWVIGADGVRSRVRECLGIAYEGEDYEENVLQMMDVGIQDFEAGDDWIHYFIGQDKFVFVTKLPGSNYRVIISDLGGANKSNLEETREAFQGYLSSFDDHATLDEPRWATKWRVWKRMATAYRKGNVFLAGDAAHCHSPSGGSGMNVGMQDAFNLGWKIAMVERGEAKPDLLDTYHTERTPVAQQLLEGTHAMHEIIMGHGKGLTDRIELTQAPGWHDAATYRVSGMSYNYRDQLVSFNDDRLAGPSAGDRIPDAELAPRIRLFDLVRNTRPTLLVAPATEAEVAEAEKLRDLIREQWPLVKPVLVRPQGSEESIEGDVHVDSYGQLKREWGDNAKGWAALLRPDNYIHARAGLDRGDLLVQAIDAMLVRCA
As to B1, the “stoichiometry N” value in the data set “SEC” turned out to be 2.

Source of the values: paper PMC4251658 (Biochemistry, 2012).
